Screening data (PubChem BioAssay)
The list is not random: actives were taken first. Their share in the collection is about 2.7%.
ARFGAP1 inh: inhibits rat ARF GTPase activating protein 1; Q62848; Arfgap1-stimulated ARF1 GTP hydrolysis, GDP FP detection; inhibition, % at 16.5 µM; hit rate 0.26% among 360,000;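 active = inhibition above a per-plate limit, mean inhibition of low control wells plus 3 SD, cut at about 25% in these data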;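 also: 0% = DMSO wells with enzyme and 100% = wells lacking Arfgap1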
Target sequence (Q62848 1-136 limits assumed): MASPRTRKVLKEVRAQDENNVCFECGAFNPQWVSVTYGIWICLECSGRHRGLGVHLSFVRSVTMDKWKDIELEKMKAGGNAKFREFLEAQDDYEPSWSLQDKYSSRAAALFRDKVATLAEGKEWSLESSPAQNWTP
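Material: rat Arfgap1 GAP domain (His6, aa 1-136), purified enzyme. Also added: human ARF1(Δ1-17)-GTP substrate. Compound dosing: 16.5 µM single point, 1.26% DMSO. Timing: enzyme reaction 120 min at 25 °C after 20 min preincubation. Signal: GDP detection by fluorescence polarization. Read-out basis: percent inhibition of GAP-stimulated GDP formation, scaled between DMSO and no-Arfgap1 medians.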
ASAP1 inh: ASAP1 ArfGAP inhibition. Q9ULH1. inhibition, % at 16.5 µM. ASAP1-stimulated ARF1 GTP hydrolysis, GDP FP detection. hit rate 0.19% among 360,000; in the data active = inhibition above about 25%;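 also: 0% = vehicle with enzyme and substrate and 100% = no enzyme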
pPAFAH FP inh: inhibitors of human plasma PAF acetylhydrolase (pPAFAH); recombinant pPAFAH, FP-rhodamine probe fluorescence polarization; inhibition, % at 3.39 µM; hit rate 1.5% among 330,000;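 active = inhibition above the mean inhibition across the screen plus 3 SD, cut at about 25% in these data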;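 also: inhibitors block binding of the rhodamine activity-based probe so polarization drops; 0% = enzyme with DMSO and 100% = wells lacking pPAFAH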
Target sequence (Q13093 whole entry, looked up): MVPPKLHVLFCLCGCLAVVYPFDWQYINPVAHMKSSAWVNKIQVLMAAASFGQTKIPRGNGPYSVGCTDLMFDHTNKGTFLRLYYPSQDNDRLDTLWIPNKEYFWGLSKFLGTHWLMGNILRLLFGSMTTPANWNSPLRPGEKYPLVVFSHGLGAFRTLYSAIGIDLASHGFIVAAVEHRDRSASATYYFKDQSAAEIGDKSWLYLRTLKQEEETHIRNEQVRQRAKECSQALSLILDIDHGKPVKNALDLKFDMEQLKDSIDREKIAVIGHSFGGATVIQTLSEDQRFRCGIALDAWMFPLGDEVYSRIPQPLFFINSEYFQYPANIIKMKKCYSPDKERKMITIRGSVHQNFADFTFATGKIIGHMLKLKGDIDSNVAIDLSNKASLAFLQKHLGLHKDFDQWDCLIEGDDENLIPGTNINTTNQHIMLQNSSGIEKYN
PAFAH2 FP inh: inhibitors of human PAFAH2. recombinant PAFAH2, FP-rhodamine activity probe, fluorescence polarization. inhibition, % at 3.39 µM. hit rate 0.99% among 340,000. AID 492956;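 active = inhibition above the mean over all tested compounds plus 3 SD, cut at about 30% in these data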;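 also: inhibitors block probe labeling of enzyme so polarization drops; 0% = enzyme with DMSO and 100% = wells lacking PAFAH2 protein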
PAFAH1B2 FP inh: blocks human PAF acetylhydrolase 1b catalytic subunit 2; inhibition, % at 3.39 µM; recombinant PAFAH1B2, FP-rhodamine activity probe, fluorescence polarization; hit rate 1.2% among 340,000; P68402;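 active = inhibition above the mean of all tested compounds plus 3 SD, cut at about 24% in these data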;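 also: 0% = enzyme with DMSO and 100% = wells lacking PAFAH1B2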
PAFAH1B3 FP inh: inhibitors of human PAFAH1B3; Q15102; recombinant PAFAH1B3, FP-rhodamine probe, fluorescence polarization; AID 492972; inhibition, % at 3.39 µM; hit rate 0.28% among 340,000;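 active = inhibition above the screen-wide average of all tested compounds plus 3 SD, cut at about 25% in these data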;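 also: 0% = enzyme with DMSO only and 100% = wells lacking PAFAH1B3 protein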
PAFAH2 confirm: confirmation of human PAFAH2 inhibitors; inhibition, % at 3.39 µM; AID 493030; hit rate 65% among 2,300; shares compounds with PAFAH2 FP inh; recombinant PAFAH2, FP-rhodamine activity probe, fluorescence polarization;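 active = mean inhibition over three repeats above a set limit taken from the earlier primary screen, cut at about 30% in these data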;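 also: inhibitor blocks binding of rhodamine activity probe so polarization falls; 0% = enzyme with DMSO and 100% = wells lacking PAFAH2 protein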
An asterisk follows results filed as active; . = no result shown.

SMILES	ARFGAP1 inh	ASAP1 inh	pPAFAH FP inh	PAFAH2 FP inh	PAFAH1B2 FP inh	PAFAH1B3 FP inh	PAFAH2 confirm
Cc1ccc(OC2CCN(C(=O)[C@@H](Cc3ccccc3)NC(=O)[C@H]3O[C@@H](n4ccc(=O)[nH]c4=O)[C@H](O)[C@@H]3O)CC2)cc1	1	-6	.	.	.	.	.
O=C(CCC(NC(=O)OCc1ccccc1)C(=O)OCC(=O)N1CCCCC1)OCC(=O)N1CCCCC1 (stereo not drawn)	12	6	3	53*	6	7	48*
O=C(COC(=O)C1CC2C=CC1C2)NCc1ccco1 (stereo not drawn)	-12	7	16	32*	1	3	12
O=C(COC(=O)c1ccc([N+](=O)[O-])cc1Cl)NCc1ccco1	3	-5	7	7	6	8	.
O=c1c2c(nc3c(-c4cccc5ccccc45)c[nH]n13)CCC2	-11	-2	11	68*	1	6	69*
COc1cccc(C(=O)OCC(=O)c2ccc(Br)s2)c1OC	-2	-5	19	62*	-2	4	52*
CC(C)CC(=O)c1c(O)cc(O)c2c1OC1=C(C(=O)C(C)(C)C(=O)C1(C)C)C2CC(C)C (stereo not drawn)	2	-4	.	.	.	.	.
O=C(OCc1nnc(-c2cccs2)o1)c1cccnc1Cl	-12	-7	2	9	1	4	.
CCOC(=O)C1=C(C)NC(SCC(N)=O)=C(C#N)C1c1cccs1 (stereo not drawn)	-6	1	4	4	1	2	.
CCN(CC)S(=O)(=O)c1ccc(O)c(NC(=O)COc2ccc(S(=O)(=O)N3CCOCC3)cc2)c1	5	-6	.	13	1	12	.
CCOC(=O)N[C@H](C(=O)N1CCC[C@H]1C(=O)NC1CCCC1)C1CCCCC1	1	8	.	.	.	.	.
CCC(C)c1ccccc1NC(=O)COC(=O)C1=COCCO1 (stereo not drawn)	3	0	9	62*	5	11	48*
CC(=O)Nc1nc2[nH]ccc2c(=O)[nH]1	1	1	.	.	.	.	.
Cc1nc(C)c(C(=O)OCC(=O)NCc2ccccc2)s1	7	-6	3	32*	1	11	20
O=C(COC(=O)CCC(NC(=O)OCc1ccccc1)C(=O)OCC(=O)Nc1ccccc1)Nc1ccccc1 (stereo not drawn)	0	8	3	70*	6	-8	84*
CC1CCC(NC(=O)COC(=O)c2ccco2)CC1 (stereo not drawn)	10	6	-5	67*	6	0	65*
COC(=O)C1=C(C)N(C)C(=NCc2ccc(C(F)(F)F)cc2)NC1c1cccc(F)c1 (stereo not drawn)	0	-3	.	.	.	.	.
Cc1ccc(NC(=O)COC(=O)c2ccco2)cc1S(=O)(=O)N1CCOCC1	4	5	-6	66*	2	-3	60*
COc1cc2c(cc1OC)-c1cc(NCc3ccccn3)nc(=O)n1CC2	0	7	9	31*	-4	2	16
O=C(COC(=O)/C=C/c1ccc2c(c1)OCO2)Nc1ccc(S(=O)(=O)N2CCCC2)cc1	8	0	3	-8	-2	-7	.
O=C(OCc1nnc(-c2ccccc2)o1)c1ccco1	10	1	-2	45*	2	-1	42*
COc1ccc(C2NC(=S)N(Cc3ccc(Cl)cc3)C(C)=C2C(C)=O)cc1 (stereo not drawn)	-16	15	.	.	.	.	.
Cc1cccc(C(=O)OCC(=O)Nc2ccc3c(c2)OCCO3)c1	-1	-20	5	61*	4	5	58*
Cc1ccccc1NC(=O)COC(=O)CC1CCCC1	-6	-11	.	43*	4	-1	29
O=C(COC(=O)c1c2c(nc3ccccc13)/C(=C/c1ccco1)CC2)NC1CCCC1	-4	12	.	36*	4	18	7
SMILES	ARFGAP1 inh	ASAP1 inh	pPAFAH FP inh	PAFAH2 FP inh	PAFAH1B2 FP inh	PAFAH1B3 FP inh	PAFAH2 confirm
Cc1cc(C)cc(SCc2noc(C(=O)NCC3CCCO3)c2C(=O)O)c1 (stereo not drawn)	0	-12	0	36*	7	9	29
COc1ccc(C(=O)N/N=C/c2cc3ccccc3[nH]c2=S)cc1	11	15	10	43*	12	17	29
O=C(Nc1cccc(-c2csc(Nc3cccc(C(F)(F)F)c3)n2)c1)c1cc([N+](=O)[O-])cc(C(F)(F)F)c1	3	11	1	30*	-6	7	-9
COc1ccc(NCC(=O)Nc2cccc(C(F)(F)F)c2)cc1S(=O)(=O)N1CCOCC1	10	5	4	3	6	3	.
CCn1c2c(n(C(C)=O)c1=O)C[C@@H](c1ccccc1)[C@@H](C)[C@@H](C(=O)N1CCCC1)C2	5	-3	.	.	.	.	.
COc1ccc(F)cc1-c1cc(C(=O)NC2CCCCC2)[nH]n1	-8	-2	.	.	.	.	.
N/C(CC1CC1(Cl)Cl)=N\OC(=O)c1ccccc1 (stereo not drawn)	-6	1	3	83*	7	-4	78*
COC(=O)c1cc2c(c3c4cc(C)ccc4n(S(=O)(=O)c4cccc(C)c4)c13)C(=O)N(Cc1ccc(N(C)C)cc1)C2	1	7	.	.	.	.	.
COc1ccccc1/C=C/C(=O)OCC(=O)NC(=O)NC1CCCC1	0	11	-2	58*	5	-6	44*
Cc1ccc(NC(=O)CSc2nnc(C3CC3)n2C)cc1S(=O)(=O)N1CCCCC1	4	6	2	4	-2	-1	.
O=C(Cc1ccc(NC(=O)C2CCCN(C(=O)c3ccccc3)C2)cc1)Nc1cccc(C(=O)N2CCCC2)c1 (stereo not drawn)	2	13	.	.	.	.	.
COc1ccc(C(=O)OCC2CC(c3ccccc3)=NO2)cc1OC (stereo not drawn)	3	0	4	68*	3	-4	60*
Cc1ccc(C(=O)CN(C(=O)c2ccc(Cl)c(Cl)c2)N2C(=O)C3CCCCC3C2=O)cc1 (stereo not drawn)	-2	0	3	35*	7	8	35*
Cc1ccc(/C=N/Nc2cccc3cccnc23)c(O)c1	4	1	8	4	8	5	.
CC(=O)c1sc(Nc2cccc3ccccc23)nc1C	14	4	-1	6	4	1	.
COc1ccc(S(=O)(=O)N2CCOCC2)cc1NC(=O)Cc1ccccc1Cl	17	5	8	60*	1	4	55*
c1ccc(Nc2c(-c3ccco3)nc3ccccn23)cc1	5	-4	1	-4	2	-1	.
O=C(OCc1ccccc1)c1ccc(NCc2cc(O)ccc2O)cc1	10	9	.	72*	2	14	57*
c1ccc(Cc2cnc(N3CCN(Cc4cccc(-c5ccsc5)n4)CC3)nc2)cc1	0	-7	.	.	.	.	.
N#Cc1c(NC(=O)CSc2nnc(-c3ccco3)n2-c2ccccc2)sc2c1CCC2	7	1	13	8	3	2	.
O=C(COC(=O)c1ccc(NS(=O)(=O)c2cccs2)cc1O)NC1CCCCC1	-2	4	18	34*	8	12	17
CSc1ccc(/C=C/C(=O)OCC(=O)NC2CCCC2)cc1	4	-6	.	.	.	.	.
